Test results from ChEMBL document CHEMBL4513216, “Probing the Open Global Health Chemical Diversity Library for Multistage-Active Starting Points for Next-Generation Antimalarials” (ACS Infect Dis, 2020).

Assay: Toxicity liver stage against HepG2, at 10uM
Format: cell-based
Design: test concentration 10 uM, cell line HepG2-A16-CD81EGFP
Conditions: human, HepG2-A16-CD81EGFP cells; read-out: INHIBITION
In short: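 Uninfected HepG2-A16-CD81EGFP cells, 3 × 10^3 per well, 1536-well, plated on prespotted compound at 10 μM final, parasite-free screening media added to match infected plates; puromycin 10 μM positive, DMSO 0.5% negative; run in parallel with 48 h PbLuc assay at 37 °C, 5% CO2; viability by CellTiter-Glo luminescence, normalized to controls.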

Row | Compound | cytotoxicity at 10 µM [%]
1 | Cc1noc2ncnc(N(C)Cc3ccco3)c12 | 2.57
2 | COc1ccc(CN2CCCCCC2c2cccs2)c(OC)c1 (configuration not stated) | 11
3 | CN(C)CCCn1cnc2cc(NC(=O)c3n[nH]c4c3CCC4)ccc21 | -5.3
4 | Cc1nccn1-c1ccc(=O)n(CCNC(=O)c2ccncc2)n1 | -3.18
5 | CC(=O)N1CC[C@@H](N2CCN(C)CC2)[C@@H]1Cc1ccccc1 | 9.04
6 | CCC(C)Nc1ccc2c(c1)C1(CCOCC1)C(=O)N2c1ccccc1 (configuration not stated) | 8.7
7 | CC(C)C(=O)N1CCCC2(CCCN2Cc2cccnc2)C1 (configuration not stated) | 5.22
8 | CO[C@@H]1CCN(S(=O)(=O)c2cn(C)cn2)[C@H]1Cc1ccccc1 | 7.13
9 | CC(C)NC(=O)C1CN(C(=O)Cc2cccc(F)c2)CC12CCOCC2 (configuration not stated) | 4.58
10 | Cc1cccc(CN2CCC3(CCCN(C(=O)CN(C)C)C3)C2=O)n1 (configuration not stated) | -3.49
11 | O=C(Cn1ccc2c(Cl)cccc21)N1CCC2(CC1)OCCO2 | 14.2
12 | O=C1CC2(CCN(c3nncs3)C2)CN1c1ccccc1 (configuration not stated) | -8.25
13 | CC(C)CC(=O)N1CC[C@@H]2[C@H](CC1)N(S(C)(=O)=O)CCS2(=O)=O | -11.4
14 | O=C(NCC1CC1)C1CN(C(=O)c2cccs2)CC12CCOCC2 (configuration not stated) | -14
15 | CCc1nc(NCCCn2cccn2)c2c(n1)c(C)nn2C | 6.41
16 | Cc1nn(CC(=O)N2CCN(c3ccccc3F)CC2)c(C)c1Cl | -12.6
17 | CC(NC(=O)C1CC1)c1cc(O)nc(-c2cccnc2)n1 (configuration not stated) | 2.67
18 | CS(=O)(=O)N1CCCC1c1ccnc2nccn12 (configuration not stated) | -2.62
19 | O=C1NC2(CCCN(C(=O)CCn3cccn3)C2)Oc2ccccc21 (configuration not stated) | -6.19
20 | Cc1cc(-c2cnn(CCNC(=O)c3cnn(C)c3)c2C2CC2)on1 | -5.58
21 | Cc1ccc(S(=O)(=O)N2CCC(O)(CN(C)C)C2)cc1 (configuration not stated) | -7.02

Row | Compound | cytotoxicity at 10 µM [%]
22 | Cc1nnc(CN(C)CC(=O)NC(C)(C)c2ccc(F)cc2)n1C | -4.25
23 | COc1cc(C(=O)NC2COc3ccccc3C2)ccc1OCC(N)=O (configuration not stated) | -22.8
24 | CC1(C)CN(C(=O)c2cc(F)cc3[nH]cnc23)CCS1 | -7.36
25 | CCC(C(=O)NCCc1coc(-c2ccc(C)cc2)n1)N(C)C (configuration not stated) | -1.13
26 | CC(NC(=O)CCn1cccn1)c1ccc(-n2ccnn2)cc1 (configuration not stated) | -1.99
27 | CC(C)Oc1ccc(CN)c(C(F)(F)F)c1 | 0.71
28 | CCn1nc(C)cc1C(=O)OCC1CC(=O)N(Cc2ccccc2)C1 (configuration not stated) | 6.68
29 | Cc1ncccc1C(=O)NCC(C)Oc1ccc(F)cc1 (configuration not stated) | -4.08
30 | COc1ccc(CNCC2CN(C3CC3)CCO2)cc1C (configuration not stated) | -8.01
31 | COc1ccc(-c2nnc(CN3CCNC(=O)C3)o2)cc1 | -2.27
32 | COc1ccc(C(=O)Nc2c(C)nn(C(C)C)c2C)cc1 | -3.13
33 | Cc1ccc(NC(=O)c2ccc(CC3CC(=O)NC3=O)cc2)cc1O (configuration not stated) | 4.99
34 | Cc1noc(CNC(=O)N2CCN(c3nc(C)c(C)s3)CC2)n1 | -19.5
35 | CC(CC#N)N1CCN(C(=O)OC(C)(C)C)CC1 (configuration not stated) | -2.72
36 | CCOc1ccc(N(C)S(=O)(=O)c2c[nH]c(C(C)C)n2)cc1 | -4.52
37 | CC(Cc1ccco1)NC(=O)C1=NN(c2ccccc2)C(=O)CC1 (configuration not stated) | 0.537
38 | CC(=O)N1CCC(Nc2cccc(OC(F)F)c2C)CC1 | -15.1
39 | CCN(CC)C(=O)c1cccc(Cn2nc(C)cc2C)c1 | -5.93
40 | OC(CN1CCCc2ccc(F)cc21)Cn1cccn1 (configuration not stated) | 5.95
41 | Cc1ccccc1C(=O)CN1C(=O)c2ccccc2CS1(=O)=O | -10.1
42 | c1ccc2oc(NC3CCCN(Cc4noc(C5CC5)n4)C3)nc2c1 (configuration not stated) | -0.989

Row | Compound | cytotoxicity at 10 µM [%]
43 | CCN(Cc1ccco1)C(=O)c1cc(OC)c2c(c1)OCCO2 | -4.22
44 | CCc1cnc(CN(C)C2CCN(CCc3ccccn3)C2)o1 (configuration not stated) | -14.2
45 | CCc1cc(N(C)Cc2ccncn2)n2nccc2n1 | 3.61
46 | Cc1ccc(N2CCC(C3CCN(CC(C)C)CC3)C2)nn1 (configuration not stated) | -6.81
47 | CN(Cc1n[nH]c2c1CCCC2)c1nc2c(c(=O)[nH]1)CCNCC2 | -20.1
48 | O=C1NCCCc2[nH]c(C3CCN(C(=O)C4CC4)CC3)nc21 | -3.46
49 | O=C(c1ccncc1)N1CCC(Oc2cccc(C(F)(F)F)c2)CC1 | 14.1
50 | O=C1CC(NCc2ccc(Cl)s2)CN1Cc1cccc(F)c1 (configuration not stated) | -0.73
51 | Cc1nc(CN2CCCC(Cn3cc(CCO)nn3)C2)c2ccccn12 (configuration not stated) | 3.28
52 | CC(=O)N1CCCn2nc(CNc3cc(C)ncn3)cc2C1 | 5.19
53 | CCc1nc(CN(C)C(=O)C2CCC(=O)N(CC3CCCCC3)C2)no1 (configuration not stated) | 4.46
54 | O=c1[nH]nc(CCCN2CCOCC2)n1Cc1cccc(F)c1 | 7.04
55 | CCCOc1ccc(C(=O)N[C@@H]2CCNC[C@H]2O)cc1Cl | -10.4
56 | Cc1ccc(C)c(OCc2cc(C(=O)N(C)CC(O)CO)no2)c1 (configuration not stated) | 2.55
57 | COc1ccc(CCN(C)C(=O)CN2C(=O)OC[C@@H]2C(C)C)cc1OC | -11
58 | Cc1ccc2c(c1)c(CNC(=O)C1CCCN(CC(N)=O)C1)nn2C (configuration not stated) | -17.9
59 | CCN(Cc1ccncc1)C(=O)C(C)n1ccnc1C(C)C (configuration not stated) | 2.79
60 | COCCCN(Cc1cnc(N2CCCC2)nc1)C1CCN(C)CC1 | -10.3
61 | COCCNC(=O)c1cc(S(=O)(=O)N2CCCC2)cs1 | 6.15
62 | CCCn1c(C)c(CC(=O)NC)c2c1CC(C)(C)CC2=O | -6.05
63 | CCC1CN(C(=O)c2ccccc2N2CCCC2)CCN1C(C)C (configuration not stated) | -9.78

Row | Compound | cytotoxicity at 10 µM [%]
64 | Cc1ncsc1C(=O)NCCNC(=O)c1cccs1 | -8.83
65 | Cc1ccccc1C1(C(=O)NCCN2CCCCC2C)CCOCC1 (configuration not stated) | -1.69
66 | Cc1noc(C2CCCN(C(=O)CCNc3ncccn3)C2)n1 (configuration not stated) | -8.27
67 | CCN(CC1COc2ccccc2O1)C(=O)NCCCn1cncn1 (configuration not stated) | -9.27
68 | Cc1nc(CN2CCCC2c2c(C)nn(C)c2Cl)no1 (configuration not stated) | 1.85
69 | Cc1cc(C(=O)NCCN2CCN(S(C)(=O)=O)CC2)no1 | -6.29
70 | Cc1cc(C)c2[nH]c(C)c(CC(=O)N(C)CCN(C)C)c2c1 | 2.49
71 | COCCN1C(=O)CCC12CCC(NCc1nccs1)CC2 (configuration not stated) | 7.01
72 | O=C(C1CC1)N1CCC[C@]2(C[C@@H](OCc3ccncc3)CO2)C1 | 6.46
73 | Cn1cccc1C(=O)N1CCN(Cc2cccnc2)c2ncccc2C1 | 10.9
74 | O=C(NCc1cncc2c1CCN(Cc1cccc(F)c1)C2)C1CC1 | -8.16
75 | CNC(=O)[C@H]1C[C@H]2OCC[C@H]2N(CC2CC2)C1 | 4.17
76 | O=C(c1ccccc1F)N1C[C@@H]2COC[C@]2(COCc2cccnc2)C1 | 6.27
77 | CC(C)N1CCOCC2(CN(Cc3nccs3)CCO2)C1 (configuration not stated) | -0.653
78 | CN(Cc1cccnc1)C1COC2(CCN(Cc3nccs3)CC2)C1 (configuration not stated) | 6.37
79 | O=C(c1ccc(F)cc1)N1C[C@@H]2OCCN(c3ncccn3)[C@@H]2C1 | -9.55
80 | Cc1ccc(CN2Cc3nnn(C)c3C(COCCN(C)C)C2)s1 (configuration not stated) | -7.25
81 | OC(CN1CCN(Cc2cccnc2)CC1)c1cccs1 (configuration not stated) | -5.62
82 | CNC(=O)[C@H]1C[C@H]2OCC[C@H]2N(Cc2ccc(C)o2)C1 | 11.8
